# Measured values reported in ChEMBL document CHEMBL1287681, “Tetrahydrocarboline analogs as MCH-1 antagonists” (Bioorg Med Chem Lett, 2010).
# Key:
# [1] = Aqueous solubility of the compound in PBS buffer at pH 7.4 after 24 hrs; format: physicochemical
# How it was run: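 Solubility measured in PBS at pH 7.4 after a 24 h equilibration period.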
# Cytochrome P450 2D6 = Cytochrome P450 2D6 (Homo sapiens, UniProt P10635); assay: Inhibition of CYP2D6; format: ADME
# Cytochrome P450 3A4 = Cytochrome P450 3A4 (Homo sapiens, UniProt P08684); assay: Inhibition of CYP3A4; format: ADME
# [2] = Half life in mouse liver microsome; format: ADME; settings: liver microsomes
# How it was run: (§1)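 Half-life in mouse or human liver microsomes, reported in min.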
# Cytochrome P450 1A2 = target: T1, Cytochrome P450 1A2 (Homo sapiens, UniProt P05177); assay: (§2) Inhibition of CYP1A2; format: ADME
# T1 sequence (P05177 whole entry): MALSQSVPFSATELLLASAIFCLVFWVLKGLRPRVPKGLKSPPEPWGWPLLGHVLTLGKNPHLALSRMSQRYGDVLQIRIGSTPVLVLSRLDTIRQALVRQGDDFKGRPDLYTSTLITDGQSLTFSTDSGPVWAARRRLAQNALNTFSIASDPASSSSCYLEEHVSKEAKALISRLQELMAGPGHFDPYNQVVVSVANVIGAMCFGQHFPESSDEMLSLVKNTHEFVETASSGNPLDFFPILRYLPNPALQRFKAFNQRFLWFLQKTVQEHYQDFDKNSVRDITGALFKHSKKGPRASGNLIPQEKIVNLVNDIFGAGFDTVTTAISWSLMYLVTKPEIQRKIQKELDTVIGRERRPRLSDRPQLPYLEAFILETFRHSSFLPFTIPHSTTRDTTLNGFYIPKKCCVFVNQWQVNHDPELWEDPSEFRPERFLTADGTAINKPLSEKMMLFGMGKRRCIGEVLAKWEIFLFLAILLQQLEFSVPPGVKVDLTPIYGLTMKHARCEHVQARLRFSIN
# Cytochrome P450 2B6 = target: T2, Cytochrome P450 2B6 (Homo sapiens, UniProt P20813); assay: Inhibition of CYP2B6; format: ADME
# T2 sequence (P20813 whole entry): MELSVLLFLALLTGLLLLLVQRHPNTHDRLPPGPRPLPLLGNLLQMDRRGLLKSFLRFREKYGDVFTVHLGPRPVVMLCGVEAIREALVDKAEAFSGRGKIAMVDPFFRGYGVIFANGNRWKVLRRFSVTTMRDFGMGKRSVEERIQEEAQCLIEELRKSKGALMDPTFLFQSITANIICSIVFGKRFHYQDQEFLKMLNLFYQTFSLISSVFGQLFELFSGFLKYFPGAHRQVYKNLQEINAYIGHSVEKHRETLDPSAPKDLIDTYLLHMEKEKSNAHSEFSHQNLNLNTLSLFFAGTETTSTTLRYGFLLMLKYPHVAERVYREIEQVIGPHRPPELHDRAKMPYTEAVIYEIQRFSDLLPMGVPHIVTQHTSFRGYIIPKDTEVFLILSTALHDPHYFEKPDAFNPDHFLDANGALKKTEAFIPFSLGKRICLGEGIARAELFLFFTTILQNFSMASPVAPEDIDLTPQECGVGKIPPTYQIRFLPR
# [3] = Half life in human liver microsome; format: ADME; settings: liver microsomes; how it was run: as §1
# [4] = target: T3, Melanin-concentrating hormone receptor 1 (Homo sapiens, UniProt Q99705); assay: Displacement of [3H]4-(benzyloxy)-1-(1-(2-(pyrrolidin-1-yl)ethyl)-1H-indazol-5-yl)pyridin-2(1H)-one from MCH-1 receptor expressed in CHO-K1 cells; format: cell-based
# How it was run: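 Membranes from stable CHO-K1 cells expressing human MCH-1 receptor (8.92 µg protein) incubated 60 min at 25 °C with 1.4 nM tritiated indazolyl-pyridinone radioligand ± test compound in 50 mM Tris–HCl, pH 7.4. Nonspecific binding defined with 50 µM of a piperazinylpropyl urea ligand. Values are means of at least two determinations, each within 40% of the mean.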
# [5] = Plasma protein binding in DIO mouse at 30 mg/kg, po; format: ADME, organism-based; design: dose 30 mg/kg, route oral; settings: read-out: PPB (converted)
# How it was run: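 Mouse plasma protein binding determined by ultrafiltration.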
# CYP1A2 = target: T4, CYP1A2 (Homo sapiens, UniProt P05177); assay: as §2; format: ADME
# T4 sequence (P05177 whole entry): T1 sequence (P05177 whole entry)
# [6] = Ratio of drug level in brain to plasma in DIO mouse at 30 mg/kg, po; settings: read-out: BPR
# Mus musculus [7] = assay: Antiobesity activity in diet-induced obese mouse assessed as reduction in body weight at 60 mg/kg qd; format: functional; design: scale not given: the % may be the effect or the level left
# [8] = Drug level in DIO mouse brain at 30 mg/kg, po after 6 hrs; format: ADME, organism-based; design: dose 30 mg/kg, route oral; settings: read-out: Drug uptake
# How it was run: (§3)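 DIO mice given 30 mg/kg orally. Plasma (ng/mL) and brain (ng/g) concentrations measured 6 h post dose; AUC determined from 0 to 6 h.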
# Mus musculus [9] = assay: Antiobesity activity in diet-induced obese mouse assessed as reduction in body weight at 30 mg/kg bid; format: functional; design: scale not given: the % may be the effect or the level left
# [10] = AUC (0 to 6 hrs) in DIO mouse at 30 mg/kg, po; format: ADME, organism-based; design: time < 6 hr, dose 30 mg/kg, route oral; settings: plasma; how it was run: as §3
# [11] = Drug level in DIO mouse plasma at 30 mg/kg, po after 6 hrs; format: ADME, organism-based; design: dose 30 mg/kg, route oral; how it was run: as §3
# [12] = Ionisation constant for the compound; format: physicochemical
# [13] = target: T3, Melanin-concentrating hormone receptor 1; assay: Antagonist activity at MCH-1 receptor; format: functional
# How it was run: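 Functional antagonism read as Ca2+ mobilization in an Aequorin cell line expressing recombinant MCH-1 receptor, run by a contract lab.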
# Mus musculus [14] = assay: Antiobesity activity in diet-induced obese mouse assessed as reduction in body weight at 30 mg/kg qd; format: functional; design: scale not given: the % may be the effect or the level left
# How it was run: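 Male C57BL/6J diet-induced obese mice dosed orally once daily, 30 mg/kg in 1% methylcellulose in water, for 5 days. Body weight tracked daily; % difference from vehicle control on Day 6. Adjusted means, n = 8–10, ANCOVA with Day 1 body weight as covariate, then Dunnett's test.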
# [15] = tested on: panel of 30 GPCRs and transporters (off-target); assay: Inhibition of panel of 30 GPCRs and transporters at 1 uM
# [16] = Ratio of drug level in brain to plasma in lean mouse at 10 mg/kg, po; settings: read-out: BPR
# [17] = Stability in human liver microsome assessed as compound remaining after 1 hr; format: ADME; settings: liver microsomes, read-out: Stability
# How it was run: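 Human liver microsome incubation; percentage of parent remaining after 1 h.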
# Cytochrome P450 2C9 = Cytochrome P450 2C9 (Homo sapiens, UniProt P11712)
# Cytochrome P450 2C19 = Cytochrome P450 2C19 (Homo sapiens, UniProt P33261)
# Chain of Cytochrome P450 2C19 (P33261 whole entry): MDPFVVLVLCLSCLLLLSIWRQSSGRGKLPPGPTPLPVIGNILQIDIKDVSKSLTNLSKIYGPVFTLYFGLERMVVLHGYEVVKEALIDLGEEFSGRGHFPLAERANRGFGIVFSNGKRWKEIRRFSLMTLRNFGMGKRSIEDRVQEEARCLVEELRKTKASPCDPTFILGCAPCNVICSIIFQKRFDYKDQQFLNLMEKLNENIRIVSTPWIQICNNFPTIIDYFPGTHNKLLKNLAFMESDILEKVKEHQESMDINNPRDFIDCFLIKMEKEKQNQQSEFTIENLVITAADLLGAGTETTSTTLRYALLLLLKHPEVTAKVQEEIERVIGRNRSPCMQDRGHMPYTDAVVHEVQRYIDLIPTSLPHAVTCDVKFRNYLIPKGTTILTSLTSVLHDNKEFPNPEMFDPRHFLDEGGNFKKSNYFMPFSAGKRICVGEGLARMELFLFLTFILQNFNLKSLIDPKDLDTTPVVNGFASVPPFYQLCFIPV
# Chain of Cytochrome P450 3A4 (P08684 whole entry): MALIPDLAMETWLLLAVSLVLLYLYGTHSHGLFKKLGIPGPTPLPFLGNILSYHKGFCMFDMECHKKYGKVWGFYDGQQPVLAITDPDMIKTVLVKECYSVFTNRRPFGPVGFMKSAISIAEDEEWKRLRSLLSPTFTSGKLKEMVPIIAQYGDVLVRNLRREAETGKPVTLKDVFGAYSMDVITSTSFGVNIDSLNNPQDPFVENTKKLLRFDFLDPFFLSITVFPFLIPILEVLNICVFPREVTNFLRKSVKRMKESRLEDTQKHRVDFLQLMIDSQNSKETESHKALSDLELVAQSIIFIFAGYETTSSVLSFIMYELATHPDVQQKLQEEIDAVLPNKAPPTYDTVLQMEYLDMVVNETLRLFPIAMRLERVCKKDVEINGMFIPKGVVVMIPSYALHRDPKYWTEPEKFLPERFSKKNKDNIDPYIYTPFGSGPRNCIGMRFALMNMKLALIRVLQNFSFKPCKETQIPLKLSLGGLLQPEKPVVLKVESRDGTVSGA
# Chain of Cytochrome P450 2D6 (P10635 whole entry): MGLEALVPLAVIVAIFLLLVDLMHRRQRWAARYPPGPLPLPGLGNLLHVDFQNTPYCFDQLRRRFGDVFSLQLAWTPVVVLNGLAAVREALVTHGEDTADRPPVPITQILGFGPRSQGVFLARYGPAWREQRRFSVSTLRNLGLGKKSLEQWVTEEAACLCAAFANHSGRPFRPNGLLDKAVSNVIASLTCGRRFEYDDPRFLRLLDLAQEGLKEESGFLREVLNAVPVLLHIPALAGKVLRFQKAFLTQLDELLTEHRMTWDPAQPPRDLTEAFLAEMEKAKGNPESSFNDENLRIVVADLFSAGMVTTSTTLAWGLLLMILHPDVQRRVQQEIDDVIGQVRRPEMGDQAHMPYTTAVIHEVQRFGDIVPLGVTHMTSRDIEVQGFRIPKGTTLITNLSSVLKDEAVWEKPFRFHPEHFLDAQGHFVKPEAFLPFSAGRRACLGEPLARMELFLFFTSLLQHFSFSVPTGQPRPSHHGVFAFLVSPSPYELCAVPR
# T3 sequence (Q99705 whole entry): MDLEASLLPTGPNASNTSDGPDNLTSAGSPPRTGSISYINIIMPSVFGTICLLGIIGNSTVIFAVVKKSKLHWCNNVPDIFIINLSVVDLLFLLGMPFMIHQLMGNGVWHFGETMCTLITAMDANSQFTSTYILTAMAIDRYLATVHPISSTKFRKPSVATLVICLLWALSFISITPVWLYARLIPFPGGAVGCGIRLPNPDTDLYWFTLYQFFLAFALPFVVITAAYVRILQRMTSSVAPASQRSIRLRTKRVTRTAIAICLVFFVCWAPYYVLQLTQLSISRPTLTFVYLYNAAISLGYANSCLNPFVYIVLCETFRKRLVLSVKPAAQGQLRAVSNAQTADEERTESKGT
# Chain of Cytochrome P450 2C9 (P11712 whole entry): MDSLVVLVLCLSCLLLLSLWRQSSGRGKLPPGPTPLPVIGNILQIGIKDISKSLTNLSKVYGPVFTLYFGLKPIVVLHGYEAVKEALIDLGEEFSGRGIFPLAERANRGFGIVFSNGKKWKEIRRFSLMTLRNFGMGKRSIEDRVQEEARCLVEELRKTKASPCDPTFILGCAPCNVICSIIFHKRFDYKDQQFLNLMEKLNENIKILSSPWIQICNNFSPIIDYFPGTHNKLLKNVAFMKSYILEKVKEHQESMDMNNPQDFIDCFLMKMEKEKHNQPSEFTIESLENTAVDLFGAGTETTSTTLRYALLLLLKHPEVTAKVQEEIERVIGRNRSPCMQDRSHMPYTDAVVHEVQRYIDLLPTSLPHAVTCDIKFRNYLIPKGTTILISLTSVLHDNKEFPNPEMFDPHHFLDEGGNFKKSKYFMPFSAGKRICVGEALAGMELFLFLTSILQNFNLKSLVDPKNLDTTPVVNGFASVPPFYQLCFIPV
smiles,measurement,setting,value
CN1CCc2c(n(C)c3cc(-n4ccc(OCc5ccccc5)cc4=O)ccc23)C1,solubility at 24 h,[1],93 µM
same,IC50,Cytochrome P450 2D6,> 10 µM
same,IC50,Cytochrome P450 3A4,24 µM
same,half-life,[2],63 min
same,IC50,Cytochrome P450 1A2,> 10 µM
same,IC50,Cytochrome P450 2B6,> 10 µM
same,half-life,[3],> 1000 min
same,Ki,[4],5.2 nM
COc1ccc(-c2ccn(-c3ccc4c5c(n(C)c4c3)CCNC5)c(=O)c2)c(C)c1,Ki,[4],7.6 nM
Cn1c2c(c3ccc(-n4ccc(-c5ccc(C(F)(F)F)cc5)cc4=O)cc31)CCNC2,Ki,[4],11 nM
O=c1cc(OCc2ccccc2)ccn1-c1ccc2c(cnn2CCN2CCCC2)c1,fraction unbound,[5],0.086
same,IC50,CYP1A2,> 10 µM
same,Kp,[6],0.72
same,Activity,Mus musculus [7],2.8%
same,concentration at 6 h,[8],1380 ng/mL
same,Activity,Mus musculus [9],6%
same,AUC(0-t) at 6 h,[10],14800 ng·h/mL
same,concentration at 6 h,[11],1950 ng/mL
same,pKa,[12],8.63
Cn1c2c(c3ccc(-n4ccc(OCc5ccc(Cl)cc5)cc4=O)cc31)CNCC2,Ki,[4],4.2 nM
CN1CCc2c(c3ccc(-n4ccc(-c5ccc(F)cc5)cc4=O)cc3n2C)C1,Ki,[4],7.8 nM
CSc1ccc(-c2ccn(-c3ccc4c5c(n(C)c4c3)CCNC5)c(=O)c2)cc1,Ki,[4],2.4 nM
CN1CCc2c(n(C)c3cc(-n4ccc(OCc5ccc(C(F)(F)F)cc5)cc4=O)ccc23)C1,Ki,[4],25 nM
CN1CCc2c(n(C)c3cc(-n4ccc(-c5ccc(Cl)cc5Cl)cc4=O)ccc23)C1,Ki,[4],14 nM
Cn1c2c(c3ccc(-n4ccc(OCc5ccccc5)cc4=O)cc31)CCNC2,solubility at 24 h,[1],> 500 µM
same,IC50,Cytochrome P450 2D6,> 10 µM
same,IC50,Cytochrome P450 3A4,12 µM
same,half-life,[2],482 min
same,fraction unbound,[5],0.059
same,IC50,Cytochrome P450 1A2,> 10 µM
same,IC50,Cytochrome P450 2B6,> 10 µM
same,half-life,[3],450 min
same,IC50,[13],14.4 nM
same,Ki,[4],4.9 nM
same,Kp,[6],0.51
same,Activity,Mus musculus [14],9.1%
same,concentration at 6 h,[8],4010 ng/mL
same,AUC(0-t) at 6 h,[10],41300 ng·h/mL
same,concentration at 6 h,[11],8030 ng/mL
same,pKa,[12],8.81
COc1ccc(-c2ccn(-c3ccc4c5c(n(C)c4c3)CNCC5)c(=O)c2)c(C)c1,Ki,[4],14 nM
CN1CCc2c(n(C)c3cc(-n4ccc(-c5ccc(F)cn5)cc4=O)ccc23)C1,Ki,[4],708 nM
COc1ccc(-c2ccn(-c3ccc4c5c(n(C)c4c3)CNCC5)c(=O)c2)cc1,Ki,[4],14 nM
CN1CCc2c(c3ccc(-n4ccc(OCc5ccccc5)cc4=O)cc3n2C)C1,solubility at 24 h,[1],110 µM
same,IC50,Cytochrome P450 2D6,> 10 µM
same,IC50,Cytochrome P450 3A4,67 µM
same,inhibition,[15],< 55%
same,Kp,[16],0.9
same,half-life,[2],> 1000 min
same,fraction unbound,[5],0.016
same,IC50,Cytochrome P450 1A2,> 10 µM
same,IC50,Cytochrome P450 2B6,> 10 µM
same,half-life,[3],770 min
same,Ki,[4],4.5 nM
same,Activity,Mus musculus [14],7.2%
same,AUC(0-t) at 6 h,[10],27000 ng·h/mL
same,concentration at 6 h,[11],5030 ng/mL
Cn1c2c(c3ccc(-n4ccc(-c5ccc(Cl)cc5Cl)cc4=O)cc31)CNCC2,Ki,[4],7.2 nM
COc1ccc(-c2ccn(-c3ccc4c5c(n(C)c4c3)CCNC5)c(=O)c2)cc1,Ki,[4],2.6 nM
CN1CCc2c(n(C)c3cc(-n4ccc(OCc5ccc(Cl)cc5)cc4=O)ccc23)C1,Ki,[4],7.6 nM
Cn1c2c(c3ccc(-n4ccc(OCc5ccc(C(F)(F)F)cc5)cc4=O)cc31)CNCC2,Ki,[4],6.7 nM
Cn1c2c(c3ccc(-n4ccc(-c5ccc(C(F)(F)F)cc5)cc4=O)cc31)CNCC2,Ki,[4],4.2 nM
Cn1c2c(c3ccc(-n4ccc(-c5ccc(Cl)cn5)cc4=O)cc31)CCNC2,Ki,[4],128 nM
CN1CCc2c(n(C)c3cc(-n4ccc(-c5ccc(Cl)cc5)cc4=O)ccc23)C1,Ki,[4],5.6 nM
Cn1c2c(c3ccc(-n4ccc(OCc5ccccc5)cc4=O)cc31)CNCC2,solubility at 24 h,[1],470 µM
same,IC50,Cytochrome P450 2D6,> 10 µM
same,IC50,Cytochrome P450 3A4,68 µM
same,remaining at 1 h,[17],98.4%
same,IC50,Cytochrome P450 2C9,> 10 µM
same,IC50,Cytochrome P450 2C19,> 10 µM
same,IC50,Cytochrome P450 1A2,> 10 µM
same,IC50,Cytochrome P450 2B6,> 10 µM
same,half-life,[3],462 min
same,Ki,[4],3.8 nM
Cn1c2c(c3ccc(-n4ccc(-c5ccc(Cl)cc5)cc4=O)cc31)CNCC2,Ki,[4],2.7 nM
COc1cc(Cl)ccc1-c1ccn(-c2ccc3c4c(n(C)c3c2)CNCC4)c(=O)c1,Ki,[4],17 nM
CSc1ccc(-c2ccn(-c3ccc4c5c(n(C)c4c3)CNCC5)c(=O)c2)cc1,Ki,[4],8.4 nM
Cn1c2c(c3ccc(-n4ccc(-c5ccc(Cl)cc5)cc4=O)cc31)CCNC2,Ki,[4],11 nM
CC(=O)N1CCc2c(c3ccc(-n4ccc(OCc5ccccc5)cc4=O)cc3n2C)C1,Ki,[4],168 nM
COc1cc(Cl)ccc1-c1ccn(-c2ccc3c4c(n(C)c3c2)CCNC4)c(=O)c1,Ki,[4],7 nM
Cn1c2c(c3ccc(-n4ccc(OCc5ccccc5)cc4=O)cc31)CN(CCO)CC2,Ki,[4],3.6 nM
Cn1c2c(c3ccc(-n4ccc(-c5ccccc5)cc4=O)cc31)CNCC2,Ki,[4],15 nM
